# Legend:
# Assay type in all cases: functional, organism-based
# [1] = species: Rattus norvegicus; test: Decrease food (g/rat/day) intake in male Wistar rats diabetic treated (DT) group (number of rats = 12) which received compound dissolved in tap water
# In short: (§1)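 Male Wistar rats; diabetes induced by a single tail-vein injection of streptozocin, 60 mg/kg in 0.9% NaCl, and non-diabetic rats got saline. Treated groups drank the compound in tap water (1.58 mM), and untreated groups drank tap water. Food and fluid intake per 24 h per cage was divided by rats per cage. Values at week 4, mean ± SEM, ANOVA/Newman-Keuls.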
# [2] = species: Rattus norvegicus; test: Decrease in plasma insulin (microUnits/mL) of Male Wistar ratsrecieved an equivalent volume of isotonic saline (C control group)
# In short: (§2)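 Wistar males, with STZ diabetes from 60 mg/kg i.v. in saline or saline-injected controls. Treated groups got the compound ad libitum in drinking water (1.58 mM) and untreated groups got tap water. Plasma was taken after 4 weeks by centrifuging blood at 20000g for 10 min at 4 °C and kept at -70 °C until assay. Reported as mean ± SEM, with ANOVA then Newman-Keuls.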
# [3] = species: Rattus norvegicus; test: Decrease in plasma cholesterol (mM) in male Wistar rats diabetic treated (DT) group (number of rats = 12) which received compound dissolved in tap water; in short: as §2
# [4] = species: Rattus norvegicus; test: Decrease in plasma glucose (mM) of male Wistar rats control treated (CT) group (number of rats = 11) which received compound dissolved in tap water; in short: as §2
# [5] = system: Rattus norvegicus; test: Decrease in plasma glucose (mM)in male Wistar rats diabetic (D) group (number of rats = 11) where the diabetic state was induced by intravenous administration of streptozocin (STZ) at 60 mg/kg; design: dose 60 mg/kg; in short: as §2
# [6] = species: Rattus norvegicus; test: Decrease in plasma insulin (microUnits/mL) of male Wistar rats control treated (CT) group (number of rats = 11) which received compound dissolved in tap water; in short: as §2
# [7] = species: Rattus norvegicus; test: Decrease in plasma glucose (mM) of Male Wistar ratsrecieved an equivalent volume of isotonic saline (C control group); in short: as §2
# [8] = species: Rattus norvegicus; test: Decrease in weight of male Wistar rats control treated (CT) group (number of rats = 11) which received compound dissolved in tap water
# In short: (§3)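 Male Wistar rats housed 2–3 per cage on a 12 h light/dark cycle with free food and water. Diabetes was induced by i.v. streptozocin, 60 mg/kg in 0.9% NaCl, and controls got saline. Treated groups drank the compound at 1.58 mM in tap water. Body weight was recorded daily and reported at week 4 as mean ± SEM, with ANOVA/Newman-Keuls.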
# [9] = species: Rattus norvegicus; test: Decrease in fluid intake of Male Wistar ratsrecieved an equivalent volume of isotonic saline (C control group); in short: as §1
# [10] = species: Rattus norvegicus; test: Decrease in plasma glucose (mM) in male Wistar rats diabetic treated (DT) group (number of rats = 12) which received compound dissolved in tap water; in short: as §2
# [11] = system: Rattus norvegicus; test: Decrease in plasma triglyceride (mM)in male Wistar rats diabetic (D) group (number of rats = 11) where the diabetic state was induced by intravenous administration of streptozocin (STZ) at 60 mg/kg; design: dose 60 mg/kg; in short: as §2
# [12] = species: Rattus norvegicus; test: Decrease in food intake of Male Wistar ratsrecieved an equivalent volume of isotonic saline (C control group); in short: as §1
# [13] = species: Rattus norvegicus; test: Decrease in food intake of male Wistar rats control treated (CT) group (number of rats = 11) which received compound dissolved in tap water; in short: as §1
# [14] = system: Rattus norvegicus; test: Decrease in food (g/rat/day)in take in male Wistar rats diabetic (D) group (number of rats = 11) where the diabetic state was induced by intravenous administration of streptozocin (STZ) at 60 mg/kg; design: dose 60 mg/kg; in short: as §1
# [15] = system: Rattus norvegicus; test: Decrease in plasma insulin (microUnits/mL) in male Wistar rats diabetic (D) group (number of rats = 11) where the diabetic state was induced by intravenous administration of streptozocin (STZ) at 60 mg/kg; design: dose 60 mg/kg; in short: as §2
# [16] = species: Rattus norvegicus; test: Decrease in plasma cholesterol (mM) of male Wistar rats control treated (CT) group (number of rats = 11) which received compound dissolved in tap water; in short: as §2
# [17] = species: Rattus norvegicus; test: Decrease in plasma triglyceride (mM) in male Wistar rats diabetic treated (DT) group (number of rats = 12) which received compound dissolved in tap water; in short: as §2
# [18] = system: Rattus norvegicus; test: Decrease in fluid (mL/rat/day)-intake-in male Wistar rats diabetic (D) group (number of rats = 11) where the diabetic state was induced by intravenous administration of streptozocin (STZ) at 60 mg/kg; design: dose 60 mg/kg; in short: as §1
# [19] = species: Rattus norvegicus; test: Decrease in plasma triglyceride (mM) of male Wistar rats control treated (CT) group (number of rats = 11) which received compound dissolved in tap water; in short: as §2
# [20] = species: Rattus norvegicus; test: Decrease in plasma insulin (microUnits/mL) in male Wistar rats diabetic treated (DT) group (number of rats = 12) which received compound dissolved in tap water; in short: as §2
# [21] = system: Rattus norvegicus; test: Decrease in weight(g)in male Wistar rats diabetic (D) group (number of rats = 11) where the diabetic state was induced by intravenous administration of streptozocin (STZ) at 60 mg/kg; design: dose 60 mg/kg; in short: as §3
# [22] = species: Rattus norvegicus; test: Decrease in fluid (mL/rat/day)-intake in male Wistar rats diabetic treated (DT) group (number of rats = 12) which received compound dissolved in tap water; in short: as §1
# [23] = species: Rattus norvegicus; test: Decrease in fluid intake of male Wistar rats control treated (CT) group (number of rats = 11) which received compound dissolved in tap water; in short: as §1
# [24] = species: Rattus norvegicus; test: Decrease weight(g) in male Wistar rats diabetic treated (DT) group (number of rats = 12) which received compound dissolved in tap water; in short: as §3
# [25] = system: Rattus norvegicus; test: Decrease in plasma cholesterol (mM)in male Wistar rats diabetic (D) group (number of rats = 11) where the diabetic state was induced by intravenous administration of streptozocin (STZ) at 60 mg/kg; design: dose 60 mg/kg; in short: as §2
# [26] = species: Rattus norvegicus; test: Decrease in plasma triglyceride (mM) of Male Wistar ratsrecieved an equivalent volume of isotonic saline (C control group); in short: as §2
# [27] = species: Rattus norvegicus; test: Decrease in weight of Male Wistar ratsrecieved an equivalent volume of isotonic saline (C control group); in short: as §3
# [28] = species: Rattus norvegicus; test: Decrease in plasma cholesterol (mM) of Male Wistar ratsrecieved an equivalent volume of isotonic saline (C control group); in short: as §2
substance,measurement,setting,value
BIS(MALTOLATO)OXOVANADIUM(IV),Food (g rat-1 day-1),[1],37.9
same,Plasma insulin,[2],35.6 uUnits ml-1
same,Plasma cholesterol,[3],1.6 mM
same,Plasma glucose,[4],4.1 mM
same,Plasma glucose,[5],13.9 mM
same,Plasma insulin,[6],21.6 uUnits ml-1
same,Plasma glucose,[7],4 mM
same,WEIGHT,[8],391 g
same,Fluid (ml rat-1 day-1),[9],59
same,Plasma glucose,[10],7 mM
same,Plasma triglyceride,[11],2.7 mM
same,Food (g rat-1 day-1),[12],28.3
same,Food (g rat-1 day-1),[13],28.8
same,Food (g rat-1 day-1),[14],63.5
same,Plasma insulin,[15],22 uUnits ml-1
same,Plasma cholesterol,[16],1.7 mM
same,Plasma triglyceride,[17],1.9 mM
same,Fluid (ml rat-1 day-1),[18],264
same,Plasma triglyceride,[19],2.1 mM
same,Plasma insulin,[20],21.9 uUnits ml-1
same,WEIGHT,[21],349 g
same,Fluid (ml rat-1 day-1),[22],52
same,Fluid (ml rat-1 day-1),[23],43
same,WEIGHT,[24],311 g
same,Plasma cholesterol,[25],2.4 mM
same,Plasma triglyceride,[26],1.8 mM
same,WEIGHT,[27],404 g
same,Plasma cholesterol,[28],1.4 mM

# From ChEMBL document CHEMBL1125445, “Bis(maltolato)oxovanadium(IV) is a potent insulin mimic” (J Med Chem, 1992)
